A short description of assay [1]: inhibitors of TNFa-induced NFkB p65 translocation, primary screen, imaging, HUVEC, MLSMR starter and 10KST1 sets (AID 438;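 active = inhibition above 20% together with a positive visual image hit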;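 also: compound added about 3h40 before a 20 min TNFalpha stimulation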;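 as to inhibition: signal is the nuclear over cytoplasmic p65 intensity ratio per well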). The following applies: HUVEC TNFa-induced p65 nuclear translocation; cell count: measured here: nuclei count (cytotoxicity indicator), at 2.08 µM; inhibition: at 2 µM, stronger effect = higher value, 0% TNFa-plus-vehicle, 100% no-TNFa wells.
The nature of assay [2]: reduction of polyQ htt aggregates in cells – imaging, exon1htt(103Q)mCFP cells, high-content imaging, primary screen (AID 483;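 active = visual image review flags a hit and inhibition of aggregation exceeds 20%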;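 also: compound exposure lasted 3 days before fixation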;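 as to nuclei count: percent of the per-plate median nuclei count of sample wells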). The following applies: exon1htt(103Q)mCFP cell line, aggregate imaging, at 2 µM; inhibition of aggregation: stronger effect = higher value; nuclei count: measured here: cell count, toxicity.
Assay [3] in a line: endothelial E-selectin expression blockers – imaging, HUVEC, immunofluorescence, MLSMR starter and 10KST1 sets, primary screen (AID 487;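 active = visually confirmed hit in the image check and inhibition above 20%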;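 as to inhibition: signal is fraction of cell area covered by stained E-selectin grains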;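 as to nuclei count: 100% = median nuclei count of all wells on the same plate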). As to conditions: HUVEC TNFalpha-induced E-selectin immunofluorescence imaging, at 2 µM; inhibition: stronger effect = higher value; nuclei count: measured here: cell number, toxicity.
For assay [4], the target named is Voltage-gated potassium channel subunit beta-2 (Rattus norvegicus) (UniProt P62483). The experiment in a line: inhibitors of rat Kvbeta2 reductase activity – biochemical, NADPH fluorescence, primary screen (AID 622;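 active = fluorescence slope higher than the sample average by over 3 SD, cut at about -0.22 in these data, passing the limit was not always enough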;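 also: slope of raw intensity against log time taken from 70 to 1610 s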). The following applies: recombinant KvBeta, 4-cyanobenzaldehyde reduction, at 10 µM, stronger effect = higher value.
Sequence of Voltage-gated potassium channel subunit beta-2 (Rattus norvegicus) (P62483 whole entry, looked up): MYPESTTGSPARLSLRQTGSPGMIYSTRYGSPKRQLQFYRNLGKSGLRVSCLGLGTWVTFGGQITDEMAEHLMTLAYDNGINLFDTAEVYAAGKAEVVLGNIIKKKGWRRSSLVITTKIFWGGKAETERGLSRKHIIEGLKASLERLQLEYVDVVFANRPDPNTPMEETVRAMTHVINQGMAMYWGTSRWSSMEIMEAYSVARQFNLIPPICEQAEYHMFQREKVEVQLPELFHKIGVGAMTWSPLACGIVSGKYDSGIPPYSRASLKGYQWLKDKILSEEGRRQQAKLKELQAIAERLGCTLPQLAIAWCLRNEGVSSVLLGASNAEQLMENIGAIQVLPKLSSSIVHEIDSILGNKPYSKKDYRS
The target is the same in assay [5]. The experiment in a line: enhancers of rat Kvbeta2 NADPH turnover – biochemical, NADPH fluorescence, primary screen (AID 623;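 active = NADPH fluorescence slope more negative than the mean of all samples by about 3 SD, 99.7% confidence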;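 also: fluorescence intensity change per second fitted from 20 to 320 s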). The following applies: Recombinant KvBeta, NADPH fluorescence decrease slope, 10 min; at 10 µM; stronger effect = lower value.
The target in assay [6] is Muscarinic acetylcholine receptor M4 (Homo sapiens) (UniProt P08173). The experiment in a line: M4-linked GIRK flux change, two-sided – cell-based, HEK293 M4/GIRK, thallium flux, BTC-AM, M4 allosteric agonist project, primary screen (AID 625;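 active = fluorescence slope after compound addition differing from the mean of all tested samples at 99.7% confidence, mostly higher but some lower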;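 also: thallium influx through GIRK channels coupled to M4 in HEK293 cells with BTC-AM dye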). The following applies: at 10 µM, actives lie on both sides. An outline of the steps: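 Material – HEK293 cells with M4 receptor and GIRK channels · Buffer or medium – pH 7.3 thallium assay buffer · Doses – one dose, 10 µM final · Timing – cells overnight at 37 °C, BTC-AM loading 1 h, reads 2 min total · Measured by – kinetic fluorescence with BTC-AM dye · Controls – carbachol and DMSO controls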
Sequence of Muscarinic acetylcholine receptor M4 (Homo sapiens) (P08173 whole entry, looked up): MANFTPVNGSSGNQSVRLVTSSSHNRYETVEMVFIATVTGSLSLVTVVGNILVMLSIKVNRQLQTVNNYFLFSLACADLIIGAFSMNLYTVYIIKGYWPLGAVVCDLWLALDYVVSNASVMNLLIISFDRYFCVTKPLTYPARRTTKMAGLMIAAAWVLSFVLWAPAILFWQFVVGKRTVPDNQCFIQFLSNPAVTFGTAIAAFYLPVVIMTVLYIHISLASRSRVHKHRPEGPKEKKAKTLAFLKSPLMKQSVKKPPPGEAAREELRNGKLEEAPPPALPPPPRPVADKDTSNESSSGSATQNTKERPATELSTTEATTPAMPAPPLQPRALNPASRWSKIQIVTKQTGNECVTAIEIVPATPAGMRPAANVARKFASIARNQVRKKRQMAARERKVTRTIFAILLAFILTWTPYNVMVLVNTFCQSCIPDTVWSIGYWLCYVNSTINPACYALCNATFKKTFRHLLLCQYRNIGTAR

Assay [7] is described as follows: blockers of RIG-like receptor reporter activation – cell-based, Sendai virus stimulus, luciferase, 10K MLSCN set, TLR/RLR signaling modifier project, primary screen (AID 602276).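 Also: firefly luciferase from ISG56 promoter only with Renilla not read in this screen; 0% = Sendai virus plus DMSO and 100% = medium plus DMSO without virus.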 As to conditions: HEK293 RL24 IRF3 luciferase reporter, at 10 µM, stronger effect = higher value.
Assay [8] is described as follows: TLR3 IRF3 reporter activation blockers – cell-based, poly I:C stimulus, luciferase, 10K MLSCN set, primary screen (AID 602277;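 active = inhibition of the reporter signal at or above 50%; inactive = inhibition below 50%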). As to conditions: HEK293-TLR3 RL24 IRF3 luciferase reporter, at 10 µM, stronger effect = higher value.

Structures are written as SMILES. Activity calls are given as the source filed them.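 The calls were made as follows, unless noted: active = inhibition at or above 50% at 10 µM; inactive = inhibition below 50%.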

Broadly, the inhibition is the relative decrease from the control value, in per cent.

With `CCOC(=O)C1=C(CC)Nc2ccccc2N=C1NC(=O)Cn1cnc2ccccc2c1=O`, the cell count in assay [1] was found to be 529. Also, the inhibition in assay [1] was 6.3% (inactive); in assay [3], -28.7% (inactive); in assay [7] it was 10.4% (inactive); in assay [8] it was 20% (inactive). In addition, in assay [2], the inhibition of aggregation is 6.9% (inactive). Also, the nuclei count was 117% in assay [2] and 123% in assay [3]. Moreover, the fluorescence slope is -0.534 (inactive) in assay [4] and 0.00608 (inactive) in assay [6]. Besides, the NADPH fluorescence slope in assay [5] was -4.1e-05 (inactive).

For `COC(=O)C1CCN(C(=O)CSc2nnc(-c3ccncc3)o2)CC1`, the cell count in assay [1] was determined as 682. The inhibition in assay [1] is -6.4% (inactive); in assay [3] it was -9.5% (inactive); in assay [7], -9.36% (inactive); in assay [8], -15.6% (inactive). In assay [2], the inhibition of aggregation was 22.4% (inactive). Further, the nuclei count in assay [2] was determined as 59.8%; in assay [3] it was 109%. For the same compound, the fluorescence slope is -0.57 (inactive) in assay [4] and 0.0106 (inactive) in assay [6]. In assay [5], the NADPH fluorescence slope is -5.5e-05 (inactive).

Turning to `O=C(O)C1CC(=O)N(Cc2ccccc2)C1` (centres undefined), the cell count in assay [1] came out at 398. For the same compound, the inhibition was -1.8% (inactive) in assay [1], -43.7% (inactive) in assay [3], 16.7% (inactive) in assay [7] and 17% (inactive) in assay [8]. Further, in assay [2], the inhibition of aggregation is -0.4% (inactive). The nuclei count in assay [2] amounted to 110%; in assay [3], 127%. The fluorescence slope in assay [4] was -0.526 (inactive); in assay [6] it was 0.00382 (inactive). In addition, the NADPH fluorescence slope in assay [5] is -0.00016 (inactive).

`Cc1cc(NC(=O)CS(=O)(=O)c2cn(Cc3cccc(F)c3)c3ccccc23)no1`: in assay [1], the cell count stood at 815. Also, the inhibition in assay [1] was -6.6% (inactive); in assay [3], -94.1% (inactive); in assay [7], 11.5% (inactive); in assay [8], 0.399% (inactive). For the same compound, in assay [2], the inhibition of aggregation is 6.9% (inactive). Moreover, the nuclei count in assay [2] came out at 116%; in assay [3], 107%. Besides, the fluorescence slope is -0.262 (inactive) in assay [4] and 0.00574 (inactive) in assay [6]. Further, in assay [5], the NADPH fluorescence slope was -2.4e-05 (inactive).

Consider `O=C(CSc1nnc(Cc2ccccc2)n1C1CCCCC1)N1CCOCC1`, for which the cell count in assay [1] is 367. Besides, the inhibition in assay [1] is 7.2% (inactive); in assay [3], -264% (inactive); in assay [7], -13% (inactive); in assay [8] it was -20.2% (inactive). Further, in assay [2], the inhibition of aggregation is 12.5% (inactive). Moreover, the nuclei count stood at 104% in assay [2] and 113% in assay [3]. Also, the results for the fluorescence slope in assay [4] and in assay [6] were -0.463 (inactive) and 0.00611 (inactive), respectively. Also, the NADPH fluorescence slope in assay [5] was 5e-05 (inactive).

As to `CCOC(=O)C1C(=O)NC(SCC(=O)Nc2nccs2)=C(C#N)C1c1ccccc1OCC` (centres undefined), the cell count in assay [1] amounted to 605. Further, the inhibition was -27.7% (inactive) in assay [1], 20.7% (inactive) in assay [3], 19.6% (inactive) in assay [7] and 20.1% (inactive) in assay [8]. In addition, the inhibition of aggregation in assay [2] was -20.6% (inactive). For the same compound, the results for the nuclei count in assay [2] and in assay [3] were 120% and 104%, respectively. Also, the figures for the fluorescence slope in assay [4] and in assay [6] were -0.454 (inactive) and 0.00515 (inactive), respectively. Besides, the NADPH fluorescence slope in assay [5] is -3.1e-05 (inactive).

Regarding `CCCCNS(=O)(=O)c1ccc(OC)c2ncccc12`, the cell count in assay [1] came to 568. The inhibition is 4.1% (inactive) in assay [1], -1.9% (inactive) in assay [3], -12.5% (inactive) in assay [7] and -11.5% (inactive) in assay [8]. The inhibition of aggregation in assay [2] was 16.3% (inactive). The results for the nuclei count in assay [2] and in assay [3] were 115% and 93%, respectively. Further, the fluorescence slope is -0.337 (inactive) in assay [4] and 0.00627 (inactive) in assay [6]. The NADPH fluorescence slope in assay [5] is -4.1e-05 (inactive).

With `CCn1cc(C(=O)OCC(=O)OC2CC(C)CCC2C(C)C)c(=O)c2ccc(C)nc21` (centres undefined), in assay [1], the cell count was determined as 519. For the same compound, the inhibition in assay [1] was -21.2% (inactive); in assay [3], 26.8% (inactive); in assay [7], 18.5% (inactive); in assay [8], 5.31% (inactive). Moreover, the inhibition of aggregation in assay [2] was 2.5% (inactive). Also, the figures for the nuclei count in assay [2] and in assay [3] were 92.5% and 104%, respectively. The fluorescence slope in assay [4] is -0.416 (inactive); in assay [6] it was 0.00567 (inactive). Further, the NADPH fluorescence slope in assay [5] was -0.000351 (inactive).

Regarding `Cc1onc(-c2ccccc2Cl)c1C(=O)Nc1cccc(-c2cn3cccnc3n2)c1`, the cell count in assay [1] is 369. Besides, the inhibition in assay [1] was -10.3% (inactive); in assay [3], -4% (inactive); in assay [7] it was 7.13% (inactive); in assay [8], 1.48% (inactive). For the same compound, the inhibition of aggregation in assay [2] was 7.8% (inactive). Also, the nuclei count stood at 100% in assay [2] and 109% in assay [3]. Also, the fluorescence slope was -0.0447 (inactive) in assay [4] and 0.00573 (inactive) in assay [6]. In assay [5], the NADPH fluorescence slope was -9.5e-06 (inactive).

Regarding `COC(=O)c1c(C)oc2ccc(NS(=O)(=O)c3cccs3)cc12`, the cell count in assay [1] was found to be 435. The inhibition was 3.4% (inactive) in assay [1], -85.7% (inactive) in assay [3], 20.8% (inactive) in assay [7] and 10.9% (inactive) in assay [8]. In addition, the inhibition of aggregation in assay [2] was 1.4% (inactive). Further, the results for the nuclei count in assay [2] and in assay [3] were 99.1% and 114%, respectively. Also, the fluorescence slope in assay [4] was -0.534 (inactive); in assay [6], 0.0032 (inactive). In addition, the NADPH fluorescence slope in assay [5] was -8.8e-05 (inactive).

Take `Cc1cc(-c2ccccc2)nc2cc(C(=O)NCCCn3ccnc3)nn12`: in assay [1], the cell count is 908. Moreover, the inhibition in assay [1] is 6.4% (inactive); in assay [3], -160% (inactive); in assay [7], 16.4% (inactive); in assay [8], 25.4% (inactive). The inhibition of aggregation in assay [2] is 19.7% (inactive). In addition, the nuclei count turned out to be 86.1% in assay [2] and 112% in assay [3]. The fluorescence slope is -0.362 (inactive) in assay [4] and 0.007 (inactive) in assay [6]. The NADPH fluorescence slope in assay [5] was 1.5e-05 (inactive).

Consider `Oc1ccc2[nH]cnc2c1CN1CCCCC1`, for which the cell count in assay [1] was 405. In addition, the inhibition in assay [1] was 2.2% (inactive); in assay [3], 8% (inactive); in assay [7], 15.4% (inactive); in assay [8], 25.1% (inactive). The inhibition of aggregation in assay [2] was 5.5% (inactive). In addition, the nuclei count turned out to be 88.7% in assay [2] and 95.1% in assay [3]. Also, the fluorescence slope in assay [4] is -0.569 (inactive); in assay [6], 0.00526 (inactive). Further, in assay [5], the NADPH fluorescence slope was -0.000119 (inactive).

As for `COCCCn1c2nc3ccccc3nc2c2c(=O)n(-c3ccccc3OC)cnc21`, the cell count in assay [1] is 334. Also, the inhibition in assay [1] is 6.3% (inactive); in assay [3], 16.9% (inactive); in assay [7], -1.7% (inactive); in assay [8], -9.3% (inactive). Moreover, the inhibition of aggregation in assay [2] is -5.4% (inactive). Moreover, the nuclei count in assay [2] is 98.2%; in assay [3], 102%. The fluorescence slope was -0.457 (inactive) in assay [4] and 0.0045 (inactive) in assay [6]. For the same compound, the NADPH fluorescence slope in assay [5] was 4.9e-05 (inactive).

As for `CCOC(=O)CSc1nnc(CNC(=O)c2ccc(S(=O)(=O)N3CCCC3)cc2)n1C`, the cell count in assay [1] is 617. The inhibition in assay [1] is 1.2% (inactive); in assay [3] it was -54.4% (inactive); in assay [7], 12.8% (inactive); in assay [8], 18.7% (inactive). The inhibition of aggregation in assay [2] is 1.3% (inactive). For the same compound, the values for the nuclei count in assay [2] and in assay [3] were 96.9% and 122%, respectively. For the same compound, the fluorescence slope in assay [4] was -0.58 (inactive); in assay [6], 0.00697 (inactive). In addition, the NADPH fluorescence slope in assay [5] was -8.2e-06 (inactive).

For the origin of these results see PubChem BioAssay.
